From ChEMBL document CHEMBL1133094 (J Med Chem, 2000)
pKi: −log10 of the molar value.

Columns and labels:
D(1A) dopamine receptor = D(1A) dopamine receptor (Rattus norvegicus, UniProt P18901); experiment: Binding Affinity was determined against Dopamine receptor D1 in rat striatal membranes using [3H]- SCH 23390 radioligand.; format: cell membranes, Striatum, Membrane
Summary of the method: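 Competition binding with rat striatal membranes as tissue source, reported as pKi. The labelled site is the D1-like family (D1 and D5 subtypes), not D1 alone. All compounds were tested as racemates.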

D(2) dopamine receptor = D(2) dopamine receptor (Rattus norvegicus, UniProt P61169); experiment: Binding Affinity was determined against Dopamine receptor D2 in rat striatal membranes using [3H]- spiperone radioligand.; format: cell membranes, Striatum, Membrane
D(2) dopamine receptor, sequence (P61169 whole entry): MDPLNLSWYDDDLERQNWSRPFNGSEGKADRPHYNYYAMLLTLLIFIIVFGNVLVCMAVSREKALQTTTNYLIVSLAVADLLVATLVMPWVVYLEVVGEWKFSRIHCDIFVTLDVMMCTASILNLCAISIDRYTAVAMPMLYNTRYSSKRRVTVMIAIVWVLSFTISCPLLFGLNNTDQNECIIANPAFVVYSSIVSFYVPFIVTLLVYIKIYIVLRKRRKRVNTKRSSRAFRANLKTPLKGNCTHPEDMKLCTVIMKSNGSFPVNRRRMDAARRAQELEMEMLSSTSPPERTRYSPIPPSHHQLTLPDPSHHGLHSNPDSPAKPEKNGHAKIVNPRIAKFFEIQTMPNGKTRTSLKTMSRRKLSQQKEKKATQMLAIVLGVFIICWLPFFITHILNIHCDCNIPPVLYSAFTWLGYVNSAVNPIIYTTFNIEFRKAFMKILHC

D(1A) dopamine receptor, sequence (P18901 whole entry): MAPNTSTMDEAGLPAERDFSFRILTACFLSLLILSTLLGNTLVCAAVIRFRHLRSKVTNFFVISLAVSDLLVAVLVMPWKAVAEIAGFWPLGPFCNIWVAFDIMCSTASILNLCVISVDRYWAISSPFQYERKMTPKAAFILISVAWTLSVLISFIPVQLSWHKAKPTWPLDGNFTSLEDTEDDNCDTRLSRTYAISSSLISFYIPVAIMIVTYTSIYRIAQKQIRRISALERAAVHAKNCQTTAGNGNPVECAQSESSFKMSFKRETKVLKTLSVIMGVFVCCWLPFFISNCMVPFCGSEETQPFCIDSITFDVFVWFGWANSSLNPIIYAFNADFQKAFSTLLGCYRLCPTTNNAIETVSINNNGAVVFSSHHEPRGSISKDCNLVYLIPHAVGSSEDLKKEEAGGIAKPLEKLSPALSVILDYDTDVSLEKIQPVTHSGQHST

pKi (D(1A) dopamine receptor)	pKi (D(2) dopamine receptor)	Structure (SMILES)
5.13	< 5.00	CCCN1CCc2c(Br)ccc(O)c2C1Cc1cc(OC)ccc1Br (centres undefined)
6.41	< 5.00	COc1ccc(Br)c(CC2c3c(O)ccc(Br)c3CCN2C)c1 (centres undefined)
5.17	< 5.00	CCN1CCc2cccc3c2C1Cc1cc(O)ccc1O3 (centres undefined)
5.37	5.03	COc1cc2c3c(c1)Oc1ccccc1CC3N(C)CC2 (centres undefined)
< 5.00	5.07	CCN1CCc2cc(OC)cc3c2C1Cc1ccccc1O3 (centres undefined)
< 5.00	< 5.00	CCCN1CCc2cc(O)cc3c2C1Cc1ccccc1O3 (centres undefined)
5.54	6.56	CN1CCc2cc(O)cc3c2C1Cc1ccccc1O3 (centres undefined)
5.81	< 5.00	CCN1CCc2c(Br)ccc(O)c2C1Cc1cc(OC)ccc1Br (centres undefined)
5.32	6.14	CN1CCc2cccc3c2C1Cc1cc(O)ccc1O3 (centres undefined)
5.12	6.07	COc1ccc2c(c1)CC1c3c(ccc(Br)c3CCN1C)O2 (centres undefined)
5.28	5.91	COc1ccc2c(c1)CC1c3c(cccc3O2)CCN1C (centres undefined)
4.93	5.15	COc1cc(Br)c2c(c1)CCN(C)C2Cc1ccccc1O (centres undefined)
< 5.00	< 5.00	CCCN1CCc2cccc3c2C1Cc1cc(O)ccc1O3 (centres undefined)
< 5.00	5.46	CCCN1CCc2cc(OC)cc3c2C1Cc1ccccc1O3 (centres undefined)
5.52	5.51	CCN1CCc2cc(OC)cc(Br)c2C1Cc1ccccc1O (centres undefined)
< 5.00	5.73	CCN1CCc2cccc3c2C1Cc1cc(OC)ccc1O3 (centres undefined)
5.61	< 5.00	CCCN1CCc2c(Br)ccc3c2C1Cc1cc(OC)ccc1O3 (centres undefined)
5.41	< 5.00	CCCN1CCc2cccc3c2C1Cc1cc(OC)ccc1O3 (centres undefined)
5.77	5.74	COc1cc(Br)cc2c1C(Cc1ccccc1O)N(C)CC2 (centres undefined)
5.25	5.66	CCN1CCc2cc(Br)cc(OC)c2C1Cc1ccccc1O (centres undefined)
5.46	< 5.00	CCN1CCc2c(Br)ccc3c2C1Cc1cc(OC)ccc1O3 (centres undefined)
5.46	5.19	CCN1CCc2cc(O)cc3c2C1Cc1ccccc1O3 (centres undefined)
